In ChEMBL document CHEMBL4513216, “Probing the Open Global Health Chemical Diversity Library for Multistage-Active Starting Points for Next-Generation Antimalarials” (ACS Infect Dis, 2020):

Experiment: Toxicity liver stage against HepG2, at 10uM
Format: cell-based
Parameters: test concentration 10 uM, cell line HepG2-A16-CD81EGFP
Conditions: human, HepG2-A16-CD81EGFP cells; read-out: INHIBITION
Outline: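 Uninfected HepG2-A16-CD81EGFP cells, 3 × 10^3 per well, 1536-well, plated on prespotted compound at 10 μM final, parasite-free screening media added to match infected plates; puromycin 10 μM positive, DMSO 0.5% negative; run in parallel with 48 h PbLuc assay at 37 °C, 5% CO2; viability by CellTiter-Glo luminescence, normalized to controls.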

Row | Compound | cytotoxicity at 10 µM [%]
1 | CCOC(=O)C1(Cc2cccc(OC)c2)CCN(Cc2ccon2)CC1 | 2.61
2 | Cn1c(=O)oc2cc(S(=O)(=O)N3CCC(c4ccccc4)C3)c(Cl)cc21 (stereo not given) | 12.4
3 | CCOC(=O)CN1C(=O)CN(S(C)(=O)=O)CCC(OC)c2ccccc21 (stereo not given) | 1.5
4 | COc1ccc2c(ccn2CC(=O)NC[C@@H]2CCCN3CCCC[C@H]23)c1 | -4.56
5 | CC(O)(CNC(=O)c1c(F)cccc1Cl)c1ccco1 (stereo not given) | 2.22
6 | CN1CCCN(C(=O)c2nc3c(n2C)CCN(c2ncccn2)C3)CC1 | -9.18
7 | CCNC(=O)c1ccc2ccc(N(CC)CC)n2c1 | 1.67
8 | CNC(=O)[C@H]1C[C@@H]2CN(c3cc(OC)ncn3)C[C@@H]2N1C(C)C | -8.84
9 | Cc1cccc(CO[C@H]2CO[C@@]3(CCN(S(=O)(=O)N(C)C)C3)C2)n1 | 7.7
10 | COc1ccccc1OCC(=O)N1CCC[C@]2(C[C@@H](OC)CO2)C1 | 1.04
11 | Cc1cccc(-c2nccnc2C2CCN(C)CC2)c1C | 2.14
12 | Cc1nc(-c2ccc(F)cc2)cc(C2CCNCC2)n1 | 8.1
13 | Cc1ccc(CCN2CCCC23Cc2ccccc2CNC3=O)cc1 (stereo not given) | 7.41
14 | CCc1cc2c(N3CCCC(c4cc(C(N)=O)[nH]n4)C3)ncnc2s1 (stereo not given) | 3.25
15 | CC(O)CN(C(=O)NC1CC1)C(C)C (stereo not given) | 13.1
16 | CCSCCOC(=O)CCCc1ccc2c(c1)CC(=O)N2 | 6.34
17 | CC(C)N(CC(=O)Nc1cccc(C#N)c1)C1CC1 | -7.16
18 | O=C1OCCCN1Cc1nc(-c2ccc(N3CCCCC3)cc2)no1 | 7.04
19 | Cc1nc(CCCNC(=O)Nc2cc(F)cc(F)c2)n[nH]1 | -8.39
20 | Cc1cccc(S(=O)(=O)NC(=O)CN(C)Cc2ccccc2)c1 | -14.3
21 | O=C(NCCNC1CCN(c2nccs2)CC1)c1cccs1 | 5.73
22 | O=C(Cc1cccs1)NCC1(O)CCSC1 (stereo not given) | -9.66

Row | Compound | cytotoxicity at 10 µM [%]
23 | CC1CCN(CC2CCCN(C(=O)Nc3ccccn3)C2)CC1 (stereo not given) | -9.85
24 | Cc1ccc(NCCNC(=O)C2Cc3cc(C)c(C)cc3O2)nn1 (stereo not given) | 3.34
25 | CCc1noc(CN(C)C(=O)c2ccnc(OC3CCC3)c2)n1 | 4.86
26 | CC(C)COCCC(=O)NCc1cn2cc(Br)ccc2n1 | 4.26
27 | COc1ncccc1C(=O)N1CCCC(n2ccnc2C)C1 (stereo not given) | -7.41
28 | COCCOCC(=O)Nc1ccc(F)cc1C | 12.8
29 | COC1CCCN(C(=O)NCCCF)C1 (stereo not given) | 0.215
30 | CC(CCNC(=O)NCCc1ccc(S(N)(=O)=O)cc1)c1ccccc1 (stereo not given) | -17.4
31 | O=C(NC1CCN(c2ncccn2)CC1)c1cc2c(cc1O)CCCC2 | 8
32 | CC(NC(=O)N1CCC(CO)CC1)c1csc2ccccc12 (stereo not given) | -5.4
33 | Cc1ccc(S(=O)(=O)NC(=O)CCOCC(C)C)s1 | -5.36
34 | COc1cc(CN(C)Cc2cccnc2)c(SC)cc1OC | 2.3
35 | COCCNC(=O)c1ccc2c(=O)n3c(nc2c1)CCCCCC3 | -46.3
36 | CN1CC(C(=O)NCc2cccnc2OCc2ccccc2)CC1=O (stereo not given) | 4.44
37 | CC(=O)N1CCCN(C2CCCCc3ccccc32)CC1 (stereo not given) | -48.6
38 | Cc1cc(NC(=O)C(C)N2CCN(c3ccc(C#N)cc3F)CC2)no1 (stereo not given) | 6.16
39 | CCOc1ccc(CN(CCC#N)CCN2CCOCC2)cc1OC | -9.98
40 | O=C(CCc1ccsc1)NS(=O)(=O)Cc1ccon1 | -12.6
41 | CN(CC(=O)N(C)C1CCCCC1)Cc1nc2c(cnn2C)c(=O)[nH]1 | 9.12
42 | Fc1cc(CNCc2ccc3c(c2)CCO3)ccc1N1CCOCC1 | -7.24
43 | Cc1ccc(CNCC2Cn3nncc3CO2)s1 (stereo not given) | -99.4
44 | O=C(c1cscn1)N1CC[C@H]2[C@@H]1CCC(=O)N2c1ccccc1 | -68.8

Row | Compound | cytotoxicity at 10 µM [%]
45 | Cc1ccoc1C(=O)N1C[C@@H](OCC2CC2)[C@H]2OCCC[C@H]21 | 5.86
46 | NC(=O)N1CCC2(CC1)CN(c1ccsc1)C(=O)CO2 | 10.7
47 | O=C1[C@@H]2CCN(Cc3ccncc3)C[C@@H]2OCCN1c1ccccc1 | -1.06
48 | CNC(=O)c1cn2cc(-c3cccc(Cl)c3)n(CC3CC3)c(=O)c2n1 | -37.4
49 | CC(C)c1nnc2n1CCN(Cc1ccc3c(c1)OCO3)CC2 | 1.67
50 | Cc1csc2c(N3CCC(NCCCC4CCOC4)CC3)ncnc12 (stereo not given) | 3.3
51 | O=C(C1CCOCC1)N1CCOC(CC2CCCCC2)C1 (stereo not given) | -5.56
52 | Cc1cc(C)c2c(c1)C(CC(=O)O)C(=O)N2 (stereo not given) | 7.16
53 | c1ccc(-c2ncn(CCCN3CCOCC3)c2-c2ccncc2)cc1 | -7.64
54 | CCNC(=O)[C@@H]1C[C@@H](NC(=O)c2cc(C)on2)CN1Cc1ccccn1 | -6.78
55 | Cc1[nH]c2ccc(CNc3cc(C(=O)NC(C)C)ccn3)cc2c1C | 16.2
56 | Cc1n[nH]c(CCC(=O)N2CCOC(Cc3ccc(F)cc3)C2)c1C (stereo not given) | -40.4
57 | CCOC(=O)N[C@H]1C[C@@H](C(=O)NCCc2cccc(Cl)c2)N(C)C1 | -3.79
58 | Cc1ccc([C@@H]2CN(S(=O)(=O)Cc3ccccc3)C[C@H]2N(C)C)cc1 | -2.85
59 | CNC(=O)[C@@H]1C[C@@H](N)CN1Cc1ccc2cccc(OC)c2n1 | 0.719
60 | CN(C)c1nc(NCCCN2CCc3ccccc32)ncc1F | 27.3
61 | CC(=O)Nc1ccc(CNC(=O)CNCc2sc(C)nc2C)cc1 | 6.95
62 | CSCc1nc(CNC(=O)c2cnn(C(C)C)c2)cs1 | 1.98
63 | Cc1nnsc1CN(C)Cc1ccc(C(=O)Nc2sccc2C#N)cc1 | 4.06
64 | CCc1nc(CNc2cc(C)nc(-c3cccnc3)n2)cs1 | -63.6
65 | Cc1nc[nH]c1-c1nccn1CCN1CCOC1=O | -5.58
66 | COc1ccc2nc(CCNC(=O)c3cc(CC(C)C)no3)[nH]c2c1 | 0.808

Row | Compound | cytotoxicity at 10 µM [%]
67 | COc1cc(N2CCCC(c3nccn3Cc3ccncc3)C2)ncn1 (stereo not given) | -6.82
68 | CC(C)CN1CCc2[nH]cnc2C12CCN(C(=O)c1ccccn1)CC2 | -11.6
69 | CC(C)[C@H]1CN(C2Cc3ccccc3C2)C[C@@H]1NS(=O)(=O)N(C)C | 1.52
70 | CCCc1cc(C(=O)N2C[C@H](O)[C@@H](N3CCCC3)C2)ccn1 | 5.92
71 | CSc1nccc(N2C[C@@H](CN3CCCCC3)[C@@H](CO)C2)n1 | -3.59
72 | Cc1ccc(C)c(C(=O)Nc2ccc(OC3CCN(C)CC3)cc2)c1 | 8.97
73 | COc1cccc(Cc2nc3c([nH]2)CC(C)(C)CNC3=O)c1OC | -2.88
74 | CNC(=O)c1[nH]nc2c1CN(c1cc(C3CCCNC3)nc(C)n1)CC2 (stereo not given) | -51.8
75 | COc1cccc(C(=O)N2CCN(C(=O)CCn3ccnc3)CC2)c1 | 10.3
76 | CCc1nc(N)sc1C(=O)N1CCCC(CCc2ccccc2C)C1 (stereo not given) | 6.46
77 | Fc1ccccc1-c1noc2c1CN(CC1CC1)CC2 | -15.4
78 | CC(C)n1ccnc1CN1CCCN(C(=O)c2cscn2)CC1 | -1.63
79 | CN(Cc1nc2ccccc2o1)CC1CCCN1c1cccnn1 (stereo not given) | -9.45
80 | Cc1cn2c(n1)CCC(NC(=O)CCC(F)(F)F)C2 (stereo not given) | -9.12
81 | Cc1ccc(CNC(c2ccccc2)c2nccn2C)cc1C (stereo not given) | 0.323
82 | Cn1nccc1CNC(=O)Nc1cc(C(F)(F)F)c[nH]c1=O | 1.04
83 | Cn1cc(C2CCCN2Cc2csc(C(C)(C)C)n2)cn1 (stereo not given) | -4.87
84 | CC(C)c1n[nH]c(C(=O)Nc2cc[nH]n2)c1Br | -9.73
85 | Nc1nc(C(=O)NCC2CCC3(CCNCC3)CO2)cs1 (stereo not given) | 21
86 | Cn1cc(CNC2CCc3c(ccc(=O)n3Cc3cccnc3)C2)cn1 (stereo not given) | -108
87 | Cc1ccc(CN2CCOC3(CCN(C(=O)C4CC=CC4)CC3)C2)cc1 | 15.5
88 | O=C1CC[C@H]2[C@H](CCN2C(=O)C2CCOC2)N1Cc1ccncc1 (stereo not given in full) | 6.67

Row | Compound | cytotoxicity at 10 µM [%]
89 | CN(C)C(=O)C1CCC2(CCN(Cc3cnn(C)c3)CC2)C1 (stereo not given) | 5.01
90 | COCCN1CCC2(CC1)CC(NC(=O)C(C)C)c1ccccc1O2 (stereo not given) | 3.82
91 | COCCN1C(=O)C2(CCN(CC3CC3)CC2)c2ccccc21 | -115
92 | c1cnc(N2CCCC3(CCN(CC4CCC4)C3)C2)nc1 (stereo not given) | -82.8
93 | O=C(c1cccnc1)N1CCN2C[C@H](Oc3cncnc3)C[C@H]2C1 | 8.1
94 | CC(C)OCCCN(CC(=O)N1CCNCC1)C(=O)c1ccc(F)cc1 | 8.85
95 | Cc1ccc(CN2CCC3(C2)C(=O)N(CC2CC2)c2ccccc23)s1 (stereo not given) | 13.4
96 | CCCN1CCC(c2nc3ccc(-c4ccccc4)cn3n2)CC1 | -129
97 | O=S(=O)(c1ccccc1)N1CCC2(CCCN2Cc2cccnc2)C1 (stereo not given) | -73.5
98 | COCCN1CCO[C@H]2CCN(C(=O)c3ccnnc3)CC[C@@H]21 | 0.196
99 | CN1[C@H](Cn2cncn2)C[C@@H]2CN(Cc3ccsc3)CC[C@@H]21 | -118
100 | CNC(=O)C1Cn2ccnc2C2(CCN(Cc3nccs3)CC2)O1 (stereo not given) | -67.2
101 | CNC(=O)CC1CC2(CCN(c3ncccn3)CC2)c2ccccc21 (stereo not given) | 11.6
102 | Cc1ccc(CN2CCn3c(CNC(=O)c4cccn4C)cnc3C2)s1 | 1.82
103 | Cn1nc(CN2CCCC2)c2c1CN(c1cnccn1)CC2 | -95.3
104 | COCCN1CCC12CCN(C(=O)c1ccc(C)nc1)C2 (stereo not given) | -102
105 | Cc1ccc(CN2CC[C@H]3OCC[C@@]3(COCC(=O)N(C)C)C2)s1 | -97.8
106 | O=C(C1CC1)N1CCc2ccccc2C12CCNCC2 | 5.35
107 | Cc1nc(C2(O)CCCNCC2)sc1CCOc1ccccc1Cl (stereo not given) | -28.1
108 | COCCN1CCCn2cnc(CNC3CCCC3)c2C1 | 4.92
109 | Cc1ccccc1C(=O)N1C[C@@H]2C(CN(C)CCc3ccccn3)[C@@H]2C1 (stereo not given in full) | -54.9
110 | Cc1ccnn1CCC(=O)N1C[C@@H]2CC[C@H]1CN(CC(=O)N(C)C)C2 | 8.42
